Measurements from ChEMBL document CHEMBL3271971, “Antineoplastic and biochemical properties of arylsulfonylhydrazones of 2-formylpyridine N-oxide” (J Med Chem, 1976).

Key:
[1] = Antineoplastic activity against mouse Hepa129 cells allografted in C3H mouse assessed as mouse survival at 60 mg/kg administered qd for 6 days measured for 50 days relative to control; format: functional
Outline: (§1)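 Ascitic tumours were transplanted from an appropriate donor mouse carrying a 7-day tumour growth. Drug was given at 10–60 mg/kg/day for six consecutive days. Sensitivity was judged by prolongation of survival time relative to untreated tumour-bearing controls. Mice were weighed throughout, and percentage weight change from onset to end of therapy indicated toxicity.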

Mus musculus [2] = assay: Toxicity in CD-1 mouse allografted with mouse S180A cells assessed as change in body weight at maximum effective dose administered qd for 6 days (reference value: 23.2%); format: organism-based; conditions: 144 h
Mus musculus [3] = assay: Effect on DNA synthesis in tumor of CD-1 mouse allografted with mouse S180A cells assessed as [3H]-thymidine incorporation at 20 mg/kg, ip pretreated for 1 hr followed by radiotracer-addition measured after 1 hr relative to control; format: functional; conditions: route intraperitoneal
Outline: (§2)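 Sarcoma 180 ascites cells implanted 6 days earlier. Mice received a single ip dose of 10–80 mg/kg, then 1 h later an ip tracer: 200 μg thymidine-3H, 200 μg uridine-3H or 125 μg DL-leucine-14C. Tracer was incorporated for 1 h. Specific activity of tumor-cell DNA, RNA or protein is expressed as % of untreated controls. Values are means of 4-16 mice, each analyzed separately.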

Mus musculus [4] = assay: Effect on RNA synthesis in tumor of CD-1 mouse allografted with mouse S180A cells assessed as [3H]-uridine incorporation at 10 mg/kg, ip pretreated for 1 hr followed by radiotracer-addition measured after 1 hr relative to control; format: functional; conditions: route intraperitoneal; outline: as §2
[5] = Antineoplastic activity against 1-formylisoquinoline thiosemicarbazone-resistant mouse S180A cells allografted in CD-1 mouse assessed as average survival at 40 mg/kg administered qd for 6 days (reference value: 14.4 +/- 0.9 days); format: functional; outline: as §1
Mus musculus [6] = assay: Toxicity in CD-1 mouse allografted with mouse EAC cells assessed as change in body weight at 60 mg/kg administered qd for 6 days (reference value: 26.8%); format: organism-based, Ehrlich; set-up: dose 60 mg/kg; conditions: in vivo, 144 h
Outline: (§3)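 Ascitic tumors were transplanted from a donor mouse bearing a 7-day tumor. Daily doses were given for six consecutive days. Percentage body-weight change from onset to termination of therapy served as the index of drug toxicity.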

Ehrlich [7] = assay: Antineoplastic activity against mouse EAC cells allografted in CD-1 mouse assessed as average survival at 40 mg/kg administered qd for 6 days (reference value: 14.4 +/- 1.2 days); format: functional; outline: as §1
Ehrlich [8] = assay: Antineoplastic activity against mouse EAC cells allografted in CD-1 mouse assessed as mouse survival at 40 mg/kg administered qd for 6 days measured for 50 days relative to control; format: functional; outline: as §1
Mus musculus [9] = assay: Effect on protein synthesis in tumor of CD-1 mouse allografted with mouse S180A cells assessed as [14C]-leucine incorporation at 80 mg/kg, ip pretreated for 1 hr followed by radiotracer-addition measured after 1 hr relative to control; format: functional; conditions: route intraperitoneal; outline: as §2
L1210 [10] = assay: Antineoplastic activity against mouse L1210 cells allografted in BDF1 mouse assessed as average survival at 20 mg/kg administered qd for 6 days (reference value: 8.2 +/- 0.4 days); format: functional; outline: as §1
Mus musculus [11] = assay: Toxicity in CD-1 mouse allografted with mouse S180A cells assessed as change in body weight at 20 mg/kg administered qd for 6 days (reference value: 23.2%); format: organism-based; set-up: dose 20 mg/kg; conditions: in vivo, 144 h
Mus musculus [12] = assay: Effect on DNA synthesis in tumor of CD-1 mouse allografted with mouse S180A cells assessed as [3H]-thymidine incorporation at 10 mg/kg, ip pretreated for 1 hr followed by radiotracer-addition measured after 1 hr relative to control; format: functional; conditions: route intraperitoneal; outline: as §2
Mus musculus [13] = assay: Toxicity in BDF1 mouse allografted with mouse L1210 cells assessed as change in body weight at 40 mg/kg administered qd for 6 days (reference value: 13.6%); format: organism-based; set-up: dose 40 mg/kg; conditions: in vivo, 144 h; outline: as §3
Ehrlich [14] = assay: Antineoplastic activity against mouse EAC cells allografted in CD-1 mouse assessed as mouse survival at 20 mg/kg administered qd for 6 days measured for 50 days relative to control; format: functional; outline: as §1
Mus musculus [15] = assay: Toxicity in CD-1 mouse allografted with mouse S180A cells assessed as change in body weight at 40 mg/kg administered qd for 6 days (reference value: 23.2%); format: organism-based; set-up: dose 40 mg/kg; conditions: in vivo, 144 h
[16] = Antineoplastic activity against mouse S180A cells allografted in CD-1 mouse assessed as maximum dose required for increase in mouse survival administered qd for 6 days; format: functional
[17] = Antineoplastic activity against mouse S180A cells allografted in CD-1 mouse assessed as average survival at maximum effective dose administered qd for 6 days relative to control; format: functional
Outline: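 Sarcoma 180 ascites cells were transplanted from a donor mouse bearing a 7-day tumour. Each agent was tested at 10–60 mg/kg/day, once daily for six consecutive days, starting 24 h after transplantation, in groups of 5–10 mice. Pooled untreated controls totalled 40 mice. Mice surviving beyond 50 days were counted as 50-day survivors, and body-weight change over therapy served as the toxicity index.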

[18] = Antineoplastic activity against mouse Hepa129 cells allografted in C3H mouse assessed as average survival at 60 mg/kg administered qd for 6 days (reference value: 18 +/- 0.6 days); format: functional; outline: as §1
[19] = Antineoplastic activity against mouse S180A cells allografted in CD-1 mouse assessed as average survival at 20 mg/kg administered qd for 6 days (reference value: 12.9 +/- 1.2 days); format: functional; outline: as §1
Mus musculus [20] = assay: Toxicity in BDF1 mouse allografted with mouse L1210 cells assessed as change in body weight at 20 mg/kg administered qd for 6 days (reference value: 13.6%); format: organism-based; set-up: dose 20 mg/kg; conditions: in vivo, 144 h; outline: as §3
Mus musculus [21] = assay: Effect on DNA synthesis in tumor of CD-1 mouse allografted with mouse S180A cells assessed as [3H]-thymidine incorporation at 80 mg/kg, ip pretreated for 1 hr followed by radiotracer-addition measured after 1 hr relative to control; format: functional; conditions: route intraperitoneal; outline: as §2
Mus musculus [22] = assay: Effect on RNA synthesis in tumor of CD-1 mouse allografted with mouse S180A cells assessed as [3H]-uridine incorporation at 80 mg/kg, ip pretreated for 12 hrs followed by radiotracer-addition measured after 1 hr relative to control; format: functional; conditions: route intraperitoneal
Outline: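 Mice bearing 6-day Sarcoma 180 ascites implants received a single ip dose of 80 mg/kg. At the stated pretreatment time they were given ip tracer: 200 μg thymidine-3H, 200 μg uridine-3H or 125 μg DL-leucine-14C. After 1 h of incorporation, specific radioactivity of DNA, RNA or protein was read as % of control incorporation.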

Ehrlich [23] = assay: Antineoplastic activity against mouse EAC cells allografted in CD-1 mouse assessed as mouse survival at 60 mg/kg administered qd for 6 days measured for 50 days relative to control; format: functional; outline: as §1
Mus musculus [24] = assay: Effect on DNA synthesis in tumor of CD-1 mouse allografted with mouse S180A cells assessed as [3H]-thymidine incorporation at 40 mg/kg, ip pretreated for 1 hr followed by radiotracer-addition measured after 1 hr relative to control; format: functional; conditions: route intraperitoneal; outline: as §2
Ehrlich [25] = assay: Antineoplastic activity against mouse EAC cells allografted in CD-1 mouse assessed as average survival at 60 mg/kg administered qd for 6 days (reference value: 14.4 +/- 1.2 days); format: functional; outline: as §1
L1210 [26] = assay: Antineoplastic activity against mouse L1210 cells allografted in BDF1 mouse assessed as average survival at 40 mg/kg administered qd for 6 days (reference value: 8.2 +/- 0.4 days); format: functional; outline: as §1

Q: Which survival at 60 mg/kg [1] does the source give for `Cc1ccc(S(=O)(=O)N/N=C/c2cccc[n+]2[O-])cc1` here?
A: 20%

Q: What about the Activity (Mus musculus [2]) of the same compound?
A: -8%

Q: And the Activity (Mus musculus [3])?
A: 71%

Q: What about the Activity (Mus musculus [4]) of the same compound?
A: 74%

Q: And the Survival [5]?
A: 24.4 days

Q: And the Activity (Mus musculus [6])?
A: -1.8%

Q: And the Survival (Ehrlich [7])?
A: 47 days

Q: What about the survival at 40 mg/kg (Ehrlich [8]) of the same compound?
A: 50%

Q: What about the Activity (Mus musculus [9]) of the same compound?
A: 73%

Q: What about the Survival (L1210 [10]) of the same compound?
A: 8.6 days

Q: And the Activity (Mus musculus [11])?
A: 21.6%

Q: What about the Activity (Mus musculus [12]) of the same compound?
A: 71%

Q: And the Activity (Mus musculus [13])?
A: 2.8%

Q: And the survival at 20 mg/kg (Ehrlich [14])?
A: 10%

Q: And the Activity (Mus musculus [15])?
A: -3.1%

Q: What about the Activity [16] of the same compound?
A: 60 mg/kg

Q: And the T/C [17]?
A: 307%

Q: And the Survival [18]?
A: 29.4 days

Q: And the Survival [19]?
A: 24.9 days

Q: What about the Activity (Mus musculus [20]) of the same compound?
A: 10.6%

Q: And the Activity (Mus musculus [21])?
A: 59%

Q: And the Activity (Mus musculus [22])?
A: 102%

Q: And the survival at 60 mg/kg (Ehrlich [23])?
A: 40%

Q: What about the Activity (Mus musculus [24]) of the same compound?
A: 67%

Q: What about the Survival (Ehrlich [25]) of the same compound?
A: 40.8 days

Q: What about the Survival (L1210 [26]) of the same compound?
A: 9.2 days
